Measured values pooled from the literature.
Lines come from different studies, so protocols differ.
Cell line: MDA-MB-468
Effect on: cell growth or viability

Compound | test | setting | IC50
Nc1ccc2cc3[nH]c4cc(N)ccc4c3nc2c1 | MTT | – | 0.11 µM
O=S(=O)(NN=Cc1cn(CCN2CCOCC2)c2ccccc12)c1ccc(-c2ccccc2)cc1 | MTT | 48 h | 32 µM
COc1cc2cc(OC)c3cc4c(cc3c2c(OC)c1OC)OCO4 | MTT | – | 21 µM
COc1ccc(S(=O)(=O)NN=Cc2cn(CCN3CCOCC3)c3ccccc23)cc1 | MTT | 48 h | 43.3 µM
Oc1ccc(N=Nc2ccccc2)c2ccccc12 | MTT | – | 4.9 µM
O=S(=O)(NN=Cc1cn(CCN2CCOCC2)c2ccccc12)c1ccc2ccccc2c1 | MTT | 48 h | 53.4 µM
CN(C)c1ccc(/C=C/c2ccnc3ccc4ccccc4c23)cc1 | MTT | – | 0.12 µM
COc1cc(/C=C2\SC(=O)NC2=O)ccc1OCc1ccc(Cl)cc1Cl | MTT | 72 h | 64.1 µM
COc1cccc2c1C(=O)c1c(O)c3c(c(O)c1C2=O)C[C@@](O)(C(=O)CO)C[C@@H]3O[C@H]1C[C@H](N)[C@H](O)[C@H](C)O1 | resazurin | 72 h | 0.1 µM
COc1ccc(Br)cc1/C=C/C(=O)c1ccc(NC(C)=O)cc1 | MTT | 72 h | 1.8 µM
O=S(=O)(NN=Cc1cn(CCN2CCOCC2)c2ccccc12)c1ccccc1 | MTT | 48 h | 47 µM
COc1ccc(/C=C/C(=O)c2cc(Br)ccc(=O)c2O)cc1 | MTT | 48 h | 6.3 µM
CC1=CC(=C(c2ccc(N)c(C)c2)c2ccc(N)c(C)c2)C=CC1=N | MTT | – | 3.1 µM
Nc1nc(Nc2ccc(S(N)(=O)=O)cc2)sc1C(=O)c1cccc(F)c1 | MTT | 72 h | 0.85 µM
Cc1cc(NS(=O)(=O)c2ccc(NC(=O)COc3ccc(C(C)(C)c4ccccc4)cc3)cc2)nc(C)n1 | MTT | 72 h | 34.9 µM
O=S(=O)(Cc1ccccc1)NN=Cc1cn(CCN2CCOCC2)c2ccccc12 | MTT | 48 h | 50.6 µM
O=C(CSc1nc2ccc(N=Cc3ccc(Sc4nnnn4-c4ccccc4)o3)cc2s1)N1CCOCC1 | MTT | 72 h | 20.4 µM
Cc1ccccc1Sc1cc2ccccc2c2ccccc12 | MTT | – | 29 µM
CC(=O)Nc1nc(C)c(-c2csc(Nc3ccccc3)n2)s1 | MTT | 72 h | 11.1 µM
O=S(=O)(NN=Cc1cn(CCN2CCOCC2)c2ccccc12)c1ccc(F)cc1 | MTT | 48 h | 15 µM
